Measurements as given in article PMC5653211 (Journal of medicinal chemistry, 2017).

Tests used:
α7 nAChR [1] = target: T1, α7 nAChR (Homo sapiens, UniProt P36544); assay type: cell-based; conditions: for α7 activation / partial agonism: compound applied alone; for Response when applied alone, of the control ACh response: concentrations of Figure 4, 60 µM ACh control
Procedure, shortened: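 Two-electrode voltage clamp on Xenopus laevis oocytes expressing human α7 nAChR. Test compound applied alone at 10, 30, 100, 300 µM and 1 mM; one comparator was tested only up to 300 µM. Response taken as net charge normalized to 60 µM ACh applied alone.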

α7 nAChR [2] = target: T1, α7 nAChR; assay: Inhibition of α7 ACh-evoked responses, co-application with 60 µM ACh; assay type: cell-based; conditions: range 0.3–100 µM; co-applied with 60 µM ACh
Procedure, shortened: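 Xenopus laevis oocytes expressing human α7 nAChR, two-electrode voltage clamp. Test compound co-applied with 60 µM ACh at 0.3, 1, 3, 10, 30, 100 […] µM. Net charge normalized to responses to 60 µM ACh applied alone. Each point is the mean of at least four cells (± S.E.M.); IC50 values come from the inhibition concentration-response curve.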

α7 nAChR [3] = target: T1, α7 nAChR; assay: PAM-potentiated α7 responses, co-application with 10 µM 1; assay type: cell-based; conditions: for Potentiation by 1: co-applied with 10 µM 1
Procedure, shortened: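 Human α7 nAChR in Xenopus laevis oocytes, two-electrode voltage clamp. Test compound at 10, 30 or 100 µM co-applied with 10 µM positive allosteric modulator. Net charge normalized to 60 µM ACh controls in the same cells; at least four cells (± S.E.M.). Desensitization: 60 µM ACh responses recorded before and after test compound application, 210 s traces, averaged over 8 cells and normalized to pre-application ACh controls.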

[4] = target: human heteromeric nicotinic receptor α4β2 (Homo sapiens, UniProt P17787+P43681); assay type: cell-based
muscle type human nAChR = muscle type human nAChR (Homo sapiens, UniProt P02708+Q07001); assay: Activation and ACh competition at muscle type nAChR, oocyte voltage clamp; assay type: cell-based
[5] = target: ganglionic α3β4 human nAChR (Homo sapiens, UniProt P30926+P32297); assay: Activation and ACh competition at ganglionic α3β4 nAChR, oocyte voltage clamp; assay type: cell-based
[6] = Hydrolytic stability in water and Ringer's buffer by 1H-NMR; assay type: physicochemical; conditions: water, room temperature (~ 25 °C), 3 h, 19 h and up to 60 days

Row | Structure (SMILES) | α7 activation / partial agonism (α7 nAChR [1]) | Response when applied alone, of the control ACh response (α7 nAChR [1]) | Inhibition of α7 ACh responses (α7 nAChR [2]) | Potentiation by 1 (α7 nAChR [3]) | PAM response enhancement compared to the parent compound 4 (α7 nAChR [3]) [fold] | Reversibility of desensitization (α7 nAChR [3]; 100 µM 7 for 30s, then 10 µM PNU120596, subsequent 60 µM ACh response) | Potentiated response relative to the response to compound applied alone (α7 nAChR [3]; coapplication with 10 µM 1) | Response compared to the control ACh response (α7 nAChR [3]; coapplication with 10 µM 1, over 10-100 µM compound) [fold] | Agonism [4] | Activation (muscle type human nAChR; 30 µM compound) | Antagonism (muscle type human nAChR; co-application with 30 µM ACh) | Activation ([5]; 30 µM compound) | Antagonism ([5]; co-application with 100 µM ACh) | Hydrolytic stability, 1H-NMR spectra vs time zero [6] | Potentiated responses relative to the corresponding ones for 7 (α7 nAChR [3]; at 10, 30, and 100 µM + 10 µM 1)
1 | CCN1CCN(c2ccccc2)CC1 [compound 5, N-phenyl N’-ethyl piperazine] | no activation | less than 10% | lacked the ability to inhibit | failed to show significant potentiated responses |  |  |  |  |  |  |  |  |  |  | 
2 | CC[S+]1CCN(c2ccccc2)CC1.O=S(=O)([O-])C(F)(F)F [compound 7, 1-ethyl-4-phenylthiomorpholin-1-ium trifluoromethane sulfonate] | virtually no activation | less than 10% |  |  | 4 | readily reversible | 2–3 orders of magnitude | 3 to 25 | failed to show agonism | failed to produce measureable activation | weak antagonism | failed to produce measureable activation | weak antagonism | no differences in the spectra | 
3 | CC[N+]1(CC)CCN(c2ccccc2)CC1 [compound 4, N,N-diethyl-N’-phenylpiperazine, reference compound] |  | less than 10% |  | modest potentiation |  |  |  |  |  |  |  |  |  |  | half or less
